Experimental data published in PMC4201344 (ACS Chemical Biology, 2014).
Positions count from the first letter of the chain named. Entries after “also recorded” stand apart in the source; their conditions may differ.

Columns and labels:
Format in all cases: cell-based, C. elegans
[1] = biological target: T1, GluClβ T10′S (Caenorhabditis elegans, UniProt Q17328, T287S); test: two-electrode voltage clamp, Xenopus laevis oocytes; details: glutamate
T1 sequence (Q17328 23-434 T287S): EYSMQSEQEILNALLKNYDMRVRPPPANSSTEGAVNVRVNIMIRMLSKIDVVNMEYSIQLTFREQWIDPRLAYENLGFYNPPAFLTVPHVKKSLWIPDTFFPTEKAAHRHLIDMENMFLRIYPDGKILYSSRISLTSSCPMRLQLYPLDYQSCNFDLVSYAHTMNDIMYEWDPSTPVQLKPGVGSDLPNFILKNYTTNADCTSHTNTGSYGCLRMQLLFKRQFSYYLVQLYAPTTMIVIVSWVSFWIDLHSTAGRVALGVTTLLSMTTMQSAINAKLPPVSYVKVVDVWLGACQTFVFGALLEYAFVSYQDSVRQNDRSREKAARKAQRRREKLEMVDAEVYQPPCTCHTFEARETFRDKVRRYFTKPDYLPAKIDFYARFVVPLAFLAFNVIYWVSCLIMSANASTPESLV

[2] = biological target: GluClβ T6′A (Caenorhabditis elegans, UniProt Q17328, T283A); test: two-electrode voltage clamp, Xenopus laevis oocytes; details: glutamate
Chain of GluClβ T6′A (Q17328 23-434 T283A): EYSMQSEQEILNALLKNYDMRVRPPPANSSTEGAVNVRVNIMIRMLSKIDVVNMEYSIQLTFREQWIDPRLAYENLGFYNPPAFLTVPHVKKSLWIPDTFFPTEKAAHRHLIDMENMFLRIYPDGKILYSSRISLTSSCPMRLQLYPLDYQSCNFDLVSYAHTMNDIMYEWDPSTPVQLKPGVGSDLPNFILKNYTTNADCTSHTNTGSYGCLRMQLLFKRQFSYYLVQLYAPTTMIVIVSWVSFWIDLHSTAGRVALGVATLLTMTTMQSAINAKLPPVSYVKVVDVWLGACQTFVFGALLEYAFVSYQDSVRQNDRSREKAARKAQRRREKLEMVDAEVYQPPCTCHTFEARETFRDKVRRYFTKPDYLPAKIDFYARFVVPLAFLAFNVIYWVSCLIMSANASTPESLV
Method in brief: (§1)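 C. elegans GluClβ (mammalian codon-optimised) in pGEMhe, mutated by QuikChange; T7 mRNA. […] Voltage clamp at −60 mV in Ca-free ND96, pH 7.5. […] Peak currents taken from baseline, normalised, averaged per concentration, and fit to Hill equation (EC50, nH).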

[3] = biological target: T2, GluClβ T6′S, Q174A/Y206F (Caenorhabditis elegans, UniProt Q17328, Q200A/T283S/Y232F); test: two-electrode voltage clamp, Xenopus laevis oocytes
T2 sequence (Q17328 23-434 Q200A/Y232F/T283S): T1 sequence (Q17328 23-434 T287S) with Q178A, Y210F, T261S, S265T

[4] = test system: GluClβ T6′S, Y206TAG OMe–Phe; test: two-electrode voltage clamp, Xenopus laevis oocytes, nonsense suppression; details: glutamate
[5] = biological target: GluClβ T6′S, N202A (Caenorhabditis elegans, UniProt Q17328, N228A/T283S); test: two-electrode voltage clamp, Xenopus laevis oocytes; details: glutamate
Chain of GluClβ T6′S, N202A (Q17328 23-434 N228A/T283S): as the sequence (Q17328 23-434 T283A) above, with N206A, A261S counted along it

[6] = test system: GluClβ with α signal peptide, T6′S, Y156TAG OMe–Phe; test: two-electrode voltage clamp, Xenopus laevis oocytes, nonsense suppression; details: glutamate
Method in brief: (§2)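 Site-specific TAG codon, read by 74mer THG73 tRNA ligated to dCA-acylated amino acid; NVOC removed by 5 min xenon-lamp irradiation just before injection. Oocytes coinjected with 37.5 ng mRNA plus ~1 μg/μL tRNA at 48 and 24 h pre-recording; unacylated 76mer tRNA served as read-through control.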

[7] = test system: GluClβ with α signal peptide, T6′S, F96TAG F2–Phe; test: two-electrode voltage clamp, Xenopus laevis oocytes, nonsense suppression; details: glutamate
[8] = biological target: T3, GluClβ A2′S (Caenorhabditis elegans, UniProt Q17328, A279S); test: two-electrode voltage clamp, Xenopus laevis oocytes; details: glutamate
T3 sequence (Q17328 23-434 A279S): T1 sequence (Q17328 23-434 T287S) with A257S, S265T

[9] = biological target: GluClβ T13′S (Caenorhabditis elegans, UniProt Q17328, T290S); test: two-electrode voltage clamp, Xenopus laevis oocytes; details: glutamate
Chain of GluClβ T13′S (Q17328 23-434 T290S): as the sequence (Q17328 23-434 T283A) above, with A261T, T268S counted along it
Method in brief: as §1

[10] = test system: GluClβ with α signal peptide, T6′S, Y156TAG Cha; test: two-electrode voltage clamp, Xenopus laevis oocytes, nonsense suppression; details: glutamate
Method in brief: as §2

[11] = test system: GluClβ Y206 3,5-Me2-Phe; test: as above; details: glutamate
Method in brief: as §2

[12] = test system: GluClβ T6′S, Y206TAG F2–Phe (3,5-F2–Phe); test: two-electrode voltage clamp, Xenopus laevis oocytes, nonsense suppression; details: glutamate
[13] = biological target: GluClβ T6′S, R40E (Caenorhabditis elegans, UniProt Q17328, R66E/T283S); test: two-electrode voltage clamp, Xenopus laevis oocytes; details: glutamate
Chain of GluClβ T6′S, R40E (Q17328 23-434 R66E/T283S): as the sequence (Q17328 23-434 T283A) above, with R44E, A261S counted along it
Method in brief: as §1

[14] = biological target: GluClβ T6′S, Y156A (Caenorhabditis elegans, UniProt Q17328, T283S/Y182A); test: as above; details: glutamate
Chain of GluClβ T6′S, Y156A (Q17328 23-434 Y182A/T283S): as the sequence (Q17328 23-434 T283A) above, with Y160A, A261S counted along it
Method in brief: as §1

[15] = test system: GluClβ T6′S, Y206TAG Me–Phe; test: two-electrode voltage clamp, Xenopus laevis oocytes, nonsense suppression; details: glutamate
[16] = biological target: GluClβ T6′S, T203A (Caenorhabditis elegans, UniProt Q17328, T229A/T283S); test: two-electrode voltage clamp, Xenopus laevis oocytes; details: glutamate
Chain of GluClβ T6′S, T203A (Q17328 23-434 T229A/T283S): as the sequence (Q17328 23-434 T283A) above, with T207A, A261S counted along it

Compound: N[C@@H](CCC(=O)O)C(=O)O [glutamate]
- EC50 [1]: 11 ± 1 µM
- Hill [1]: 2.5 ± 0.1
- Imax [1]: 0.3–4 μA
- EC50 [2]: not functional; also recorded: very low response
- EC50 ([3]; glutamate): 920 ± 40 µM
- Hill ([3]; glutamate): 2.2 ± 0.2
- Ω ([3]; mutant cycle analysis Q174A, Y206F): 0.67
- ΔΔG ([3]; mutant cycle analysis Q174A/Y206F): 0.23 kcal/mol
- EC50 [4]: 560 ± 10 µM
- Hill [4]: 1.8 ± 0.1
- Imax [4]: 0.1–1.4 μA
- Hill [5]: 3.3 ± 0.2
- EC50 [6]: nonfunctional; also recorded: no response
- EC50 [7]: 4.7 ± 0.1 µM
- Hill [7]: 4.1 ± 0.5
- Imax [7]: 0.04–1 μA
- EC50 [8]: 630 ± 10 µM
- Hill [8]: 2.0 ± 0.1
- Imax [8]: 0.6–6 μA
- EC50 [9]: not functional; also recorded: no response
- EC50 [10]: no response
- receptor function [11]: nonfunctional
- Imax [12]: 0.1–0.6 μA
- EC50 ([12]; no plateau at highest concentration 100 mM): > 100000 µM
- EC50 [13]: nonfunctional; also recorded: no response
- EC50 [14]: no response
- EC50 [15]: 98 ± 3 µM
- Hill [15]: 2.4 ± 0.1
- Imax [15]: 0.05–7 μA
- EC50 [16]: 640 ± 10 µM
- Hill [16]: 2.3 ± 0.1
